# Assay results of several laboratories.
# Each line is one published result; the experiments were not run side by side.
# Target: Membrane-associated tyrosine- and threonine-specific cdc2-inhibitory kinase (PKMYT1, Homo sapiens, UniProt Q99640)
# One construct used (Q99640 1-499): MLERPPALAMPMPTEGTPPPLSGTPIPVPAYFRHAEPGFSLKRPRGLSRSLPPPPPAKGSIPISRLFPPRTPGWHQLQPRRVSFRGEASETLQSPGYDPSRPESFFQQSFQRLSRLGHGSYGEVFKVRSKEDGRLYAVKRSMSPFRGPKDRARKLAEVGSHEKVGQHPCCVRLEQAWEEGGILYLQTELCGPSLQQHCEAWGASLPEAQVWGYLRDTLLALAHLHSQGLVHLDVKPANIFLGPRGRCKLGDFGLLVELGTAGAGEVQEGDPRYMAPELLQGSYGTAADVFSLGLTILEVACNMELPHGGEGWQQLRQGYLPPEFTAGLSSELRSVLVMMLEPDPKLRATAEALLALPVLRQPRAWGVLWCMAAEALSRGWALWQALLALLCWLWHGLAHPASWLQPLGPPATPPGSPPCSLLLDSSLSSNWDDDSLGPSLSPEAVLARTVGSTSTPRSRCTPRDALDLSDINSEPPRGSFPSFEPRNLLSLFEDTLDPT
SMILES,assay,setting,remaining binding
COc1cc(-c2cn(C3CCc4c(F)cccc4N(CC(F)(F)F)C3=O)nn2)ccc1-n1cnc(C)c1 (centres unmarked),"cell-free assay, competition with immobilised ligand",1 µM,100%
Nc1ncc2c(n1)-c1c([nH]c3ccc(C#CC4CC4)cc13)CCCC2,"binding, competition with immobilised ligand",1 µM,98%
CN(C)c1nccc(-c2cnn3ncccc23)n1,binding,1 µM,100%
CCC(=O)N[C@@H]1CC[C@H](C(=O)N(C)c2ccc(-c3nc4ccccc4o3)cc2)C1,"cell-free assay, competition with immobilised ligand",1 µM,100%
COc1cnc(Nc2cccc(S(N)(=O)=O)c2)nc1N1CCN(c2ccccc2)CC1,"binding, competition with immobilised ligand",1 µM,89%
FC(F)(F)Oc1cccc(-c2cnc3ccc(-c4ccncc4)nn23)c1,"cell-free assay, competition with immobilised ligand",5 µM,67%
c1cncc(-c2cccc(Nc3nccc(NC4CCCCC4)n3)c2)c1,"binding, competition with immobilised ligand",10 µM,96%
O=C(NCCCN1CCOCC1)c1ccc(Nc2ncc(Cl)c(-c3ccc(Cl)s3)n2)cc1,"binding, competition with immobilised ligand",1 µM,100%
CCOC(=O)c1cc2cc(-c3cc(C(=O)NCc4ccc(C(=O)O)cc4)nn3C)ccc2[nH]1,"cell-free assay, competition with immobilised ligand",0.1 µM,100%
N[C@@H]1CCN(c2nccc(-c3cnn4ncccc34)n2)C1,binding,1 µM,100%
Cc1cnc(Nc2ccc(C(=O)N3CCC(N4CCCC4)CC3)cc2)nc1-c1cc2ccccc2s1,"binding, competition with immobilised ligand",1 µM,80%
C[C@H]1CCN(c2nccc(-c3cnn4ncccc34)n2)C1,binding,1 µM,100%
CC(=O)c1c(NS(C)(=O)=O)c2cc(-c3ccc(Cl)cc3)c(-c3ccc(Cl)cc3Cl)nc2n(C)c1=O,"cell-free assay, competition with immobilised ligand",1 µM,99%
CN(CCCC(F)(F)F)c1nccc(-c2cnn3ncccc23)n1,binding,1 µM,93%
O=C(c1ccc(Nc2ncc(Cl)c(-c3cc4ccccc4s3)n2)cc1)N1CCC(N2CCCC2)CC1,"binding, competition with immobilised ligand",1 µM,87%
O=C(Nc1c[nH]nc1C(=O)NC1CCNCC1)c1cc(F)cc(F)c1,"binding, competition with immobilised ligand",1 µM,83%
Cc1cnn2ncc(-c3ccnc(N(C)C)n3)c2c1,binding,1 µM,100%
COc1cc(-c2cn(C3CCc4ccccc4N(CC(F)(F)F)C3=O)nn2)ccc1-n1ccc(C)n1 (centres unmarked),"cell-free assay, competition with immobilised ligand",1 µM,100%
COc1ccnn2ncc(-c3ccnc(N(C)C)n3)c12,binding,1 µM,100%
Cn1nc(C(F)(F)F)cc1-c1cnc(N2CCc3cc(S(=O)(=O)Nc4c(F)cc(Cl)cc4F)cc(N4CCCC4=O)c32)nc1,"cell-free assay, competition with immobilised ligand",1 µM,93%
